# Results collected from several papers.
# Protocols differ between the studies behind these lines.
# PIK3CA E545A: Phosphatidylinositol 4,5-bisphosphate 3-kinase catalytic subunit alpha isoform (PIK3CA, Homo sapiens, UniProt P42336, E545A)
# PIK3CA H1047L: Phosphatidylinositol 4,5-bisphosphate 3-kinase catalytic subunit alpha isoform (PIK3CA, Homo sapiens, UniProt P42336, H1047L)
# PIK3CA H1047Y: Phosphatidylinositol 4,5-bisphosphate 3-kinase catalytic subunit alpha isoform (PIK3CA, Homo sapiens, UniProt P42336, H1047Y)
# PIK3CA I800L: Phosphatidylinositol 4,5-bisphosphate 3-kinase catalytic subunit alpha isoform (PIK3CA, Homo sapiens, UniProt P42336, I800L)
SMILES,target,assay,setting,remaining binding [%]
C[C@@H](c1ccc(-n2cnc3c(N)ncnc32)cc1)N1CCc2nn(C)c(Cc3ccccc3)c2C1=O,PIK3CA E545A,"binding, competition with immobilised ligand",0.1 µM,100
C[C@@H]1CCN(c2nccc(-c3cnn4ncccc34)n2)C1,PIK3CA E545A,binding,1 µM,88
CCS(=O)(=O)c1cc2cc(C[C@](O)(CC(C)(C)c3ccc(F)cc3C(N)=O)C(F)(F)F)[nH]c2cn1,PIK3CA H1047L,"cell-free assay, competition with immobilised ligand",1 µM,96
N[C@H]1CCN(c2nccc(-c3cnn4ncccc34)n2)C1,"Phosphatidylinositol 4,5-bisphosphate 3-kinase catalytic subunit alpha isoform (PIK3CA, Homo sapiens, UniProt P42336)",binding,1 µM,100
O=C(Nc1c[nH]nc1C(=O)NC1CCNCC1)c1cc(F)cc(F)c1,PIK3CA H1047L,"binding, competition with immobilised ligand",1 µM,87
O=C(NCc1ncc(C(F)(F)F)cc1Cl)c1ccc2c(c1)C1(CCS(=O)(=O)CC1)[C@@H](C1CC1)N2S(=O)(=O)c1ccc(F)cc1,"Phosphatidylinositol 4,5-bisphosphate 3-kinase catalytic subunit alpha isoform (PIK3CA, Homo sapiens, UniProt P42336, Q546K)","cell-free assay, competition with immobilised ligand",1 µM,72
COc1ncc2cc3ccccc3nc2c1C#N,PIK3CA H1047Y,"cell-free assay, competition with immobilised ligand",5 µM,86
CN(C(=O)c1ccccc1)c1cc(N(C)c2ccc3c(c2)CCc2ccc(C(=O)NCCN4CCOCC4)cc2C3=O)ccc1F,PIK3CA I800L,"cell-free assay, competition with immobilised ligand",1 µM,62
c1cnn2ncc(-c3ccnc(N4CCC45COC5)n3)c2c1,PIK3CA I800L,binding,1 µM,68
O=C(Nc1cccnn1)N1CC(C/C=C/c2cncc(Oc3ccc(C(F)(F)F)cn3)n2)C1,"Phosphatidylinositol 4,5-bisphosphate 3-kinase catalytic subunit alpha isoform (PIK3CA, Homo sapiens, UniProt P42336, C420R)","cell-free assay, competition with immobilised ligand",1 µM,66
COc1cnc(Nc2cccc(S(N)(=O)=O)c2)nc1N1CCN(c2ccccc2)CC1,PIK3CA H1047Y,"binding, competition with immobilised ligand",1 µM,74
CN(C)c1ncc(F)c(-c2cnn3ncccc23)n1,PIK3CA H1047L,binding,1 µM,100
O=C(NCCCN1CCOCC1)c1ccc(Nc2ncc(Cl)c(-c3ccc(Cl)s3)n2)cc1,"Phosphatidylinositol 4,5-bisphosphate 3-kinase catalytic subunit alpha isoform (PIK3CA, Homo sapiens, UniProt P42336, E542K)","binding, competition with immobilised ligand",1 µM,100
O=c1nc(-c2ccccn2)sc2ccccc12,PIK3CA E545A,"cell-free assay, competition with immobilised ligand",1 µM,92
O=C(c1ccc(Nc2nccc(-c3cc4ccccc4s3)n2)cc1)N1CCC(N2CCCC2)CC1,PIK3CA H1047L,"binding, competition with immobilised ligand",1 µM,100
CC1CCCN1c1nccc(-c2cnn3ncccc23)n1 (stereo not shown),"Phosphatidylinositol 4,5-bisphosphate 3-kinase catalytic subunit alpha isoform (PIK3CA, Homo sapiens, UniProt P42336, M1043I)",binding,1 µM,100
CO[C@@H](C)c1c(Nc2ccc([C@@H](N(C)C(=O)C3CCS(=O)(=O)CC3)C(F)(F)F)cc2)cnc2cc(Cl)nn12,PIK3CA H1047L,"cell-free assay, competition with immobilised ligand",1 µM,98
O=C(NCCCN1CCOCC1)c1ccc(Nc2nccc(-c3cc4ccccc4s3)n2)cc1,PIK3CA I800L,"binding, competition with immobilised ligand",1 µM,13
c1cncc(-c2cccc(Nc3nccc(NC4CCCCC4)n3)c2)c1,PIK3CA E545A,"binding, competition with immobilised ligand",10 µM,80
